ChEMBL document CHEMBL3739271, “Synthesis and evaluation of a series of resveratrol analogues as potent anti-cancer agents that target tubulin” (2015)
The source made the active and inactive calls.

Legend:
[1] = tested on: CCRF-CEM; experiment: Cytotoxicity against human CCRF-CEM cells by SRB assay; format: functional
Outline: (§1)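 NCI 60 human tumor cell line panel, sulforhodamine B (SRB) protein-stain read-out. Compounds were first screened at a single dose of 10^-5 M, and selected compounds were then tested in a five-dose format. GI50 is the drug concentration giving a 50% reduction in net protein increase relative to control cells.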

[2] = Cytotoxicity against human HL-60(TB) cells by SRB assay; format: functional
Outline: (§2)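 NCI 60-cell-line panel using sulforhodamine B protein stain. Initial single-dose screen at 10^-5 M, then five-dose testing. GI50 is the drug concentration giving a 50% reduction in net protein increase relative to control cells.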

[3] = tested on: K562; experiment: Cytotoxicity against human K562 cells by SRB assay; format: functional; outline: as §1
[4] = Cytotoxicity against human MOLT4 cells by SRB assay; format: functional; conditions: MOLT-4; outline: as §1
[5] = Cytotoxicity against human RPMI8226 cells by SRB assay; format: functional; conditions: RPMI-8226; outline: as §1
[6] = tested on: SR; experiment: Cytotoxicity against human SR cells by SRB assay; format: functional; outline: as §1
[7] = tested on: A549; experiment: Cytotoxicity against human A549 cells by SRB assay; format: functional; outline: as §1
[8] = Cytotoxicity against human HOP62 cells by SRB assay; format: functional; conditions: HOP-62; outline: as §1
[9] = Cytotoxicity against human HOP92 cells by SRB assay; format: functional; conditions: HOP-92; outline: as §1
[10] = tested on: NCI-H23; experiment: Cytotoxicity against human NCI-H23 cells by SRB assay; format: functional; outline: as §1
[11] = tested on: NCI-H522; experiment: Cytotoxicity against human NCI-H522 cells by SRB assay; format: functional; outline: as §1
[12] = Cytotoxicity against human COLO205 cells by SRB assay; format: functional; conditions: COLO 205; outline: as §1
[13] = Cytotoxicity against human HCC2998 cells by SRB assay; format: functional; conditions: HCC 2998; outline: as §1
[14] = Cytotoxicity against human HCT116 cells by SRB assay; format: functional; conditions: HCT-116; outline: as §1
[15] = Cytotoxicity against human HCT15 cells by SRB assay; format: functional; conditions: HCT-15; outline: as §1
[16] = tested on: HT-29; experiment: Cytotoxicity against human HT-29 cells by SRB assay; format: functional; outline: as §1
[17] = tested on: KM12; experiment: Cytotoxicity against human KM12 cells by SRB assay; format: functional; outline: as §1
[18] = Cytotoxicity against human SW620 cells by SRB assay; format: functional; conditions: SW-620; outline: as §1
[19] = Cytotoxicity against human SF268 cells by SRB assay; format: functional; conditions: SF-268; outline: as §1
[20] = Cytotoxicity against human SF295 cells by SRB assay; format: functional; conditions: SF-295; outline: as §1
[21] = Cytotoxicity against human SF539 cells by SRB assay; format: functional; conditions: SF-539; outline: as §1
[22] = Cytotoxicity against human SNB19 cells by SRB assay; format: functional; conditions: SNB-19; outline: as §1
[23] = Cytotoxicity against human SNB75 cells by SRB assay; format: functional; conditions: SNB-75; outline: as §1
[24] = tested on: U-251; experiment: Cytotoxicity against human U251 cells by SRB assay; format: functional; outline: as §1
[25] = Cytotoxicity against human LOXIMVI cells by SRB assay; format: functional; conditions: LOX IMVI; outline: as §2
[26] = tested on: M14; experiment: Cytotoxicity against human M14 cells by SRB assay; format: functional; outline: as §1
[27] = tested on: MDA-MB-435; experiment: Cytotoxicity against human MDA-MB-435 cells by SRB assay; format: functional; outline: as §1
[28] = tested on: SK-MEL-2; experiment: Cytotoxicity against human SK-MEL-2 cells by SRB assay; format: functional; outline: as §1
[29] = tested on: SK-MEL-28; experiment: Cytotoxicity against human SK-MEL-28 cells by SRB assay; format: functional; outline: as §1
[30] = tested on: SK-MEL-5; experiment: Cytotoxicity against human SK-MEL-5 cells by SRB assay; format: functional; outline: as §1
[31] = Cytotoxicity against human UACC62 cells by SRB assay; format: functional; conditions: UACC-62; outline: as §1
[32] = Cytotoxicity against human IGROV1 cells by SRB assay; format: functional; conditions: IGROV-1; outline: as §2
[33] = Cytotoxicity against human OVCAR3 cells by SRB assay; format: functional; conditions: OVCAR-3; outline: as §1
[34] = Cytotoxicity against human OVCAR4 cells by SRB assay; format: functional; conditions: OVCAR-4; outline: as §1
[35] = tested on: NCI/ADR-RES; experiment: Cytotoxicity against human NCI/ADR-RES cells by SRB assay; format: functional; outline: as §1
[36] = Cytotoxicity against human SKOV3 cells by SRB assay; format: functional; conditions: SK-OV-3; outline: as §1
[37] = tested on: 786-0; experiment: Cytotoxicity against human 786-0 cells by SRB assay; format: functional; outline: as §1
[38] = tested on: A498; experiment: Cytotoxicity against human A498 cells by SRB assay; format: functional; outline: as §1
[39] = tested on: ACHN; experiment: Cytotoxicity against human ACHN cells by SRB assay; format: functional; outline: as §1
[40] = tested on: CAKI-1; experiment: Cytotoxicity against human CAKI-1 cells by SRB assay; format: functional; outline: as §1
[41] = Cytotoxicity against human UO31 cells by SRB assay; format: functional; conditions: UO-31; outline: as §1
[42] = tested on: MCF7; experiment: Cytotoxicity against human MCF7 cells by SRB assay; format: functional; outline: as §1
[43] = tested on: MDA-MB-231; experiment: Cytotoxicity against human MDA-MB-231 cells by SRB assay; format: functional; outline: as §1
[44] = Cytotoxicity against human Hs578T cells by SRB assay; format: functional; conditions: Hs-578T; outline: as §1
[45] = tested on: MDA-MB-468; experiment: Cytotoxicity against human MDA-MB-468 cells by SRB assay; format: functional; outline: as §1
[46] = tested on: MV4-11; experiment: Anti-leukemia activity against human MV4-11 cells after 48 hrs by Annexin-V staining; format: functional; conditions: MV4-11, 48 h, read-out: LD50 (the source's name)
Outline: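 MV4-11 AML cells exposed to increasing compound concentrations for 24 and 48 h. Viability measured by Annexin V/7-AAD staining and expressed as percent Annexin V-/7-AAD- cells relative to control. N = 5, error bars SD. LD50 values derived from these curves.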

[47] = tested on: MV4-11; experiment: Inhibition of alpha-tubulin polymerization in human MV4-11 cells at 25 to 100 nM after 2 hrs by Western blotting; format: cell-based
Outline: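 MV4-11 cells treated for 2 hours at 25, 50 and 100 nM. Microtubule polymerization then assessed by immunoblot.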

COc1ccc(/C=C(\C#N)c2cc(OC)c(OC)c(OC)c2)cc1O
20 nM: GI50 [13]
38.6 nM: CC50 [46]
1010 nM: GI50 [29]
30 nM: GI50 [40]
50 nM: GI50 [20]
active: inhibition [47]
3180 nM: GI50 [16]
< 10 nM: GI50 [1] | GI50 [2] | GI50 [3] | GI50 [4] | GI50 [5] | GI50 [6] | GI50 [7] | GI50 [8] | GI50 [9] | GI50 [10] | GI50 [11] | GI50 [14] | GI50 [15] | GI50 [17] | GI50 [18] | GI50 [19] | GI50 [21] | GI50 [22] | GI50 [23] | GI50 [25] | GI50 [26] | GI50 [27] | GI50 [28] | GI50 [30] | GI50 [31] | GI50 [32] | GI50 [33] | GI50 [34] | GI50 [35] | GI50 [37] | GI50 [38] | GI50 [39] | GI50 [41] | GI50 [42] | GI50 [43] | GI50 [44] | GI50 [45]
10 nM: GI50 [24] | GI50 [36]
2990 nM: GI50 [12]
